Activity calls are given as the source filed them. The rule behind the calls is not given here.
Tests used:
[1] = target: Tyrosine-protein kinase receptor UFO (Homo sapiens) (UniProt P30530); assay: Inhibition of AXL ACT labeling site in human A-375 cells at 0.5 uM by KiNativ Profiling analysis relative to control; assay type: cell-based
Outline: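 Live A375 melanoma cells were treated with compound at 5 or 0.5 μM, then lysed. Lysates were labeled with a lysine-reactive ATP or ADP-biotin probe. Read-out was the compound's protection of kinase labeling sites from probe labeling (KiNativ).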

[2] = target: T1, Dual specificity mitogen-activated protein kinase kinase 4 (Homo sapiens) (UniProt P45985); assay: Inhibition of MAP2K4 Lys2 labeling site in human A-375 cells at 0.05 uM by KiNativ Profiling analysis relative to control; assay type: cell-based
T1 sequence (whole entry): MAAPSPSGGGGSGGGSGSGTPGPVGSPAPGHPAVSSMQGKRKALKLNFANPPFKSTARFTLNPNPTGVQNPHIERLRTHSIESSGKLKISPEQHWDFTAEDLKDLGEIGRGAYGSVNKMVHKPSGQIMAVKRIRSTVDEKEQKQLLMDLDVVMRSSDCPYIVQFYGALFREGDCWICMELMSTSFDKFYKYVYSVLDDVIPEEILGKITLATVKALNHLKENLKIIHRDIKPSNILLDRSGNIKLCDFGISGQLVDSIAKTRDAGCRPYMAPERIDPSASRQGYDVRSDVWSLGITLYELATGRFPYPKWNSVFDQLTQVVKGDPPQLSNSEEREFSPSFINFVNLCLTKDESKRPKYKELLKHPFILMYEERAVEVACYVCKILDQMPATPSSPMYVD

[3] = target: Dual specificity mitogen-activated protein kinase kinase 1 (Homo sapiens) (UniProt Q02750); assay: Inhibition of MEK1 (unknown origin) at 10 uM by Ambit Kinomescan binding assay
Chain of Dual specificity mitogen-activated protein kinase kinase 1 (Homo sapiens) (Q02750 whole entry): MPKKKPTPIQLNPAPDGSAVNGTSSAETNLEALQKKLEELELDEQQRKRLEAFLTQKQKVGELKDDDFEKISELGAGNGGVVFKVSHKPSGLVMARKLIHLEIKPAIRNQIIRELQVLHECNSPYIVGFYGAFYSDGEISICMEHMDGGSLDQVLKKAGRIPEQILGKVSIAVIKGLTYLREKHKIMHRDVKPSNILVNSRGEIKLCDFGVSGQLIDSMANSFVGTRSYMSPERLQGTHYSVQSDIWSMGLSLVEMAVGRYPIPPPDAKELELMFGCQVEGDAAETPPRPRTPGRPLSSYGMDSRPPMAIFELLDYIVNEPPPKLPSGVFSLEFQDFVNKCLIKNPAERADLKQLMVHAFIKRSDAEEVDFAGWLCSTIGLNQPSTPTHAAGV

[4] = target: Epidermal growth factor receptor (Homo sapiens) (UniProt P00533); assay: Inhibition of EGFR Lys1 labeling site in human A-375 cells at 5 uM by KiNativ Profiling analysis relative to control; assay type: cell-based
Chain of Epidermal growth factor receptor (Homo sapiens) (P00533 whole entry): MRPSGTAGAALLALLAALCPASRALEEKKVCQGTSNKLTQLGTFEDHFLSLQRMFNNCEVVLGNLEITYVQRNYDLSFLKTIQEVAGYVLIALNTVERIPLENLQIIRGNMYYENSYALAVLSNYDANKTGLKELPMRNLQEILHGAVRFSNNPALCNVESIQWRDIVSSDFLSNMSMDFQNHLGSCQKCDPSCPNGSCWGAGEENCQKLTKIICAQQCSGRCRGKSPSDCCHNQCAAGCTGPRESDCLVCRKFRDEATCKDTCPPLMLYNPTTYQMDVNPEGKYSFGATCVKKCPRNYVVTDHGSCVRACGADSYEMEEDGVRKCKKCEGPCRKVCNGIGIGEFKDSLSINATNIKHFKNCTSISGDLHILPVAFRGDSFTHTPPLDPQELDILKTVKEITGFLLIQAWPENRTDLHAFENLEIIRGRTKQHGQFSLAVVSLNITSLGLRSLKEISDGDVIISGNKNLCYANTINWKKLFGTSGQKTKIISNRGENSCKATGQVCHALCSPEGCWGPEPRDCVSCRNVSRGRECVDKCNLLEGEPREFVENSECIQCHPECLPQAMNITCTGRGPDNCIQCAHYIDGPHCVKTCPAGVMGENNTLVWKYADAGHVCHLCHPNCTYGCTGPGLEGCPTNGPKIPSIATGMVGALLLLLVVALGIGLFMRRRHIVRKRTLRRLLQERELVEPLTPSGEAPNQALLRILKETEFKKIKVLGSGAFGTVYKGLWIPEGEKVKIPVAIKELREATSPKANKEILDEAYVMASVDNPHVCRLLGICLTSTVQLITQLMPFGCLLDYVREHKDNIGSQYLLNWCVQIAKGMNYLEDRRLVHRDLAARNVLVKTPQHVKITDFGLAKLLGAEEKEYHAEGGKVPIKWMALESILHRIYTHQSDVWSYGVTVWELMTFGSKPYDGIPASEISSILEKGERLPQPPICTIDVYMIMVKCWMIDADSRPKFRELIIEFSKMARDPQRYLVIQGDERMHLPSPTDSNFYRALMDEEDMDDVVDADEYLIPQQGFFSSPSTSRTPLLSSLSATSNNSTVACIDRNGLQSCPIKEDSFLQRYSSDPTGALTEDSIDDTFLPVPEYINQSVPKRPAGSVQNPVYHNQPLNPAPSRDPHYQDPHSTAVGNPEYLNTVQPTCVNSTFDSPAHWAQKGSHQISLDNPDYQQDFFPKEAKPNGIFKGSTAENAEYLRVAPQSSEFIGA

[5] = target: T2, Serine/threonine-protein kinase LATS2 (Homo sapiens) (UniProt Q9NRM7); assay: Inhibition of LATS2 Lys2 labeling site in human A-375 cells at 5 uM by KiNativ Profiling analysis relative to control; assay type: cell-based
T2 sequence (whole entry): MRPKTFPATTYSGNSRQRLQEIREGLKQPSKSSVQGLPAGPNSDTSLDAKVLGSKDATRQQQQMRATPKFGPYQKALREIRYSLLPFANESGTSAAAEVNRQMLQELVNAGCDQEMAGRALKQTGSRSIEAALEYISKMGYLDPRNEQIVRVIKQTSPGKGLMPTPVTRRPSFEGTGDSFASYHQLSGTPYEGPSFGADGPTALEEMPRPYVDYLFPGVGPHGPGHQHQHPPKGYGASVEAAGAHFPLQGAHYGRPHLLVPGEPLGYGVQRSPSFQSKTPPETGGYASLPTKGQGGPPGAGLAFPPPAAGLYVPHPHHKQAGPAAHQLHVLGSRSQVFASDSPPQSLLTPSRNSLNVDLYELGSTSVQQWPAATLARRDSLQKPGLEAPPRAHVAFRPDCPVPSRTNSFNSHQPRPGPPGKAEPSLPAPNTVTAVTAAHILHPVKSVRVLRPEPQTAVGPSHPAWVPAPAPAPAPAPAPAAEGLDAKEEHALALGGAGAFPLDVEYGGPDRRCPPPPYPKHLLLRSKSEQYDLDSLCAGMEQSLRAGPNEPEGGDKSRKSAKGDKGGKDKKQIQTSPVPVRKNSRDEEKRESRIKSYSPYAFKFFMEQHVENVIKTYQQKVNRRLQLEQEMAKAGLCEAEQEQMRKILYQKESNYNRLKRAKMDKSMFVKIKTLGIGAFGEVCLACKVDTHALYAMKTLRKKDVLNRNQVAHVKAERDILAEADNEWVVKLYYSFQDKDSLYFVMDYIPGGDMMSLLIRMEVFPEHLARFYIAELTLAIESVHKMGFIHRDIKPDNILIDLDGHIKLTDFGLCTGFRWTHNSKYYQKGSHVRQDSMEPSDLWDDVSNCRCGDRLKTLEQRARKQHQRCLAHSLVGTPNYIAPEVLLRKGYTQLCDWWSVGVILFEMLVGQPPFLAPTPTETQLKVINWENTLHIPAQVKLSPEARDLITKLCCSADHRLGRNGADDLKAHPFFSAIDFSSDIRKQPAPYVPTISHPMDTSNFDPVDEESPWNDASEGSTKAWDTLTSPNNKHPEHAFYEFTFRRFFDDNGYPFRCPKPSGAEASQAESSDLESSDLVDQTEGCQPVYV

[6] = target: DNA-PK/Ku70/Ku85 (Homo sapiens) (UniProt P78527+P12956+P13010); assay: Inhibition of DNAPK ATP labeling site harbouring KGGSWIQEINVAEKNWYPR in human A-375 cells at 0.5 uM by KiNativ Profiling analysis relative to control; assay type: cell-based
[7] = target: Cyclin-dependent kinase 17 (Homo sapiens) (UniProt Q00537); assay: Inhibition of PCTK2 (unknown origin) at 10 uM by Ambit Kinomescan binding assay relative to control
Chain of Cyclin-dependent kinase 17 (Homo sapiens) (Q00537 whole entry, looked up): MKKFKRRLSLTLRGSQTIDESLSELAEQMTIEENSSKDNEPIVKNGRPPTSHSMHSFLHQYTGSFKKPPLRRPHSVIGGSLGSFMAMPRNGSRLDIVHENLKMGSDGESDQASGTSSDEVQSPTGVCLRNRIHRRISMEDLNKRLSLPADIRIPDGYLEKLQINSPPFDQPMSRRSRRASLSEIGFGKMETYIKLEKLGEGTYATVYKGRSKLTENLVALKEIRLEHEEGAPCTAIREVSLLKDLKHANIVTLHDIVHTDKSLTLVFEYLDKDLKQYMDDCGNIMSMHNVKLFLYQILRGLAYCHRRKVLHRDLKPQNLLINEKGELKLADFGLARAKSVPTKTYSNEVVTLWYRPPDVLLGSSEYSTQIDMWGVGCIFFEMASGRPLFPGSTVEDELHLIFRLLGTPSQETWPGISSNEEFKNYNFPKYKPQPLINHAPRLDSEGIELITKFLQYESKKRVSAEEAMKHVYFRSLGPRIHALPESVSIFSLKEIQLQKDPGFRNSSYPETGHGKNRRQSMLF

[8] = test system: Tyrosine-protein kinase ABL1 (Homo sapiens), P00519 [F317L]; assay: Inhibition of ABL1 F317L mutant (unknown origin) at 10 uM by Ambit Kinomescan binding assay relative to control
Chain of Tyrosine-protein kinase ABL1 (Homo sapiens), P00519 [F317L] (P00519 whole entry F317L): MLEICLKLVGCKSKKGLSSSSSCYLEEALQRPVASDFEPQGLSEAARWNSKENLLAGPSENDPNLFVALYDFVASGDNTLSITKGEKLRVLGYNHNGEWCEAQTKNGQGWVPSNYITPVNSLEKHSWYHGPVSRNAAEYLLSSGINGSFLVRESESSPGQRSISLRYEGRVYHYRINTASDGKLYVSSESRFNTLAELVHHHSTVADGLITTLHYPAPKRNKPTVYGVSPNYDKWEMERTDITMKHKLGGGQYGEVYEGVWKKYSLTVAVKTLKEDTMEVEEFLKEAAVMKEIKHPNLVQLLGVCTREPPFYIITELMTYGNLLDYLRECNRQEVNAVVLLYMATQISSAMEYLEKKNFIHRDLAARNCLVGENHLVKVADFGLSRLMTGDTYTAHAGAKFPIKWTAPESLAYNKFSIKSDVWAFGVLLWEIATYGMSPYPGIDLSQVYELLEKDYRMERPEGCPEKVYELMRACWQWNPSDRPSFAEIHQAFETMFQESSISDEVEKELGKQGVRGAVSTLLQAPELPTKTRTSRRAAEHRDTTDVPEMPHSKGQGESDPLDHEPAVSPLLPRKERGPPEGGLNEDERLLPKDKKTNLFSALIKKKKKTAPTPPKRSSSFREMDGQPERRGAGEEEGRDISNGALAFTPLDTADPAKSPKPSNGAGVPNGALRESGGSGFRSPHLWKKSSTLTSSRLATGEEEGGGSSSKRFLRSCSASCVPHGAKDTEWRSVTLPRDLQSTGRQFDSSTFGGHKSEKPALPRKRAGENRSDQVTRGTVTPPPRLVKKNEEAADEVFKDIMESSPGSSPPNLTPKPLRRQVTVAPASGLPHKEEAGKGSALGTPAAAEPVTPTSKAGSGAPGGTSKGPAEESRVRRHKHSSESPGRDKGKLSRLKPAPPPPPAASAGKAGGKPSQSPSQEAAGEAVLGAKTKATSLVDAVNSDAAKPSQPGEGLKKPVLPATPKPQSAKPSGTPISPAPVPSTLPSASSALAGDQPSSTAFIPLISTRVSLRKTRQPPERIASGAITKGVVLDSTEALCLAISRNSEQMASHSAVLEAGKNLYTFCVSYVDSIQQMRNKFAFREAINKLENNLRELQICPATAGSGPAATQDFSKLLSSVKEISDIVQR

[9] = target: T3, Mitogen-activated protein kinase 14 (Homo sapiens, UniProt Q16539); assay: Inhibition of p38alpha (unknown origin) at 10 uM by Ambit Kinomescan binding assay relative to control; values are per cent of control
T3 sequence (Q16539 whole entry, canonical isoform): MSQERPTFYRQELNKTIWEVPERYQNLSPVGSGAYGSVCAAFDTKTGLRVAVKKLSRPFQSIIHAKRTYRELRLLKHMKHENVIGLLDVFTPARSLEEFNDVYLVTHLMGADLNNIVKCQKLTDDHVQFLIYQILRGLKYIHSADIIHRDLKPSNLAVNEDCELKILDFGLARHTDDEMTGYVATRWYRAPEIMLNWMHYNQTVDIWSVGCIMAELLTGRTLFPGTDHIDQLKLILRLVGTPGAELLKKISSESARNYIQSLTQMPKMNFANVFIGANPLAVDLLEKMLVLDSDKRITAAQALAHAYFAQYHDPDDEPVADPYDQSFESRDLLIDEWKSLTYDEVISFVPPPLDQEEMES

[10] = target: Phosphatidylinositol 4,5-bisphosphate 3-kinase catalytic subunit beta isoform (Homo sapiens) (UniProt P42338); assay: Inhibition of PIK3CB ATP labeling site harbouring VFGEDSVGVIFKNGDDLR in human Huh-7 cell lysate at 1 uM by KiNativ Profiling analysis relative to control; assay type: subcellular
[11] = target: Phosphatidylinositol 4,5-bisphosphate 3-kinase catalytic subunit alpha isoform (Homo sapiens) (UniProt P42336); assay: Inhibition of PIK3CA ATP labeling site in human A-375 cells at 0.5 uM by KiNativ Profiling analysis relative to control; assay type: cell-based
[12] = target: T3, Mitogen-activated protein kinase 14; assay: Inhibition of p38 alpha Lys2 labeling site in human A-375 cells at 5 uM by KiNativ Profiling analysis relative to control; assay type: cell-based

Chain of Tyrosine-protein kinase receptor UFO (Homo sapiens) (P30530 whole entry): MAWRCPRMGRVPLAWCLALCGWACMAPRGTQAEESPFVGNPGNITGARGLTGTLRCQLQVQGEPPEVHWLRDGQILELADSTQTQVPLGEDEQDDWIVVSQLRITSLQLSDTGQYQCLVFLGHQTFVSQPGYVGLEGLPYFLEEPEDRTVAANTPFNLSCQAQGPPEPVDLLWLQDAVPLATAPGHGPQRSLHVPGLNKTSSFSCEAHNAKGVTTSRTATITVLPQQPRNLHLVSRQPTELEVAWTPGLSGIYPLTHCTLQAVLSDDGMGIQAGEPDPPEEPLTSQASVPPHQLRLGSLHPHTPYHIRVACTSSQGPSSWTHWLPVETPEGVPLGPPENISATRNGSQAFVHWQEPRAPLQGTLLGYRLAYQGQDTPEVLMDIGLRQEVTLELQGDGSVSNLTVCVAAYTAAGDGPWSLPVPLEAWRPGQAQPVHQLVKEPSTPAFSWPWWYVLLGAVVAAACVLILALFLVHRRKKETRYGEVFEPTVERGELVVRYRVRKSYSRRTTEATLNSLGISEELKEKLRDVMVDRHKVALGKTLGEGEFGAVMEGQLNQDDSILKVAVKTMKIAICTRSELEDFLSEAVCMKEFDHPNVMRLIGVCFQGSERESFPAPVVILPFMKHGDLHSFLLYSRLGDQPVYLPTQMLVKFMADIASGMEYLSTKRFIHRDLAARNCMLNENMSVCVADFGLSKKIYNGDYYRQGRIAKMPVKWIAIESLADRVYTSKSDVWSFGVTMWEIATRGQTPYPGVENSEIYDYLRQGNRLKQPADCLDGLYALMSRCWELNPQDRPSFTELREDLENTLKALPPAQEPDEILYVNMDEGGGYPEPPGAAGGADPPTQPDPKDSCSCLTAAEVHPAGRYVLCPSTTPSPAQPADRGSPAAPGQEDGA

CCN1CCN(Cc2ccc(NC(=O)c3ccc(C)c(Oc4ccnc5[nH]ccc45)c3)cc2C(F)(F)F)CC1
inhibition [1]: 2.3%
inhibition [2]: -3.4%
inhibition [3]: inactive
inhibition [4]: -1.5%
inhibition [5]: 5.5%
inhibition [6]: 13.7%
inhibition [7]: 0.1%
inhibition [8]: 0.1%
percent of control [9]: 0%

CNc1cc(Oc2cc(C(=O)Nc3cc(N4CCN(C)CC4)cc(C(F)(F)F)c3)ccc2C)ncn1
inhibition [10]: -1.3%

CCN1CCN(Cc2ccc(NC(=O)c3ccc(C)c(/C=C/c4cnc5[nH]ccc5c4OC)c3)cc2C(F)(F)F)CC1
inhibition [11]: 34.5%
inhibition [12]: 52.4%
